In the library only some 2.5% were active in any assay of this set; here they are far more common.
SENP7 inh – SENP7 protease inhibition. actives 1.5% (n = 330,000). inhibition, % at 5 µM. Q9BQF6. recombinant SENP7, Z-RLRGG-aminoluciferin luminescence, 40 min;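 active means inhibition above about 50% at the single test dose, limit read from the data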;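 further: plate controls were DMSO with enzyme for no effect and no enzyme buffer wells for full effect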
Target sequence (Q9BQF6 706-1050 limits assumed): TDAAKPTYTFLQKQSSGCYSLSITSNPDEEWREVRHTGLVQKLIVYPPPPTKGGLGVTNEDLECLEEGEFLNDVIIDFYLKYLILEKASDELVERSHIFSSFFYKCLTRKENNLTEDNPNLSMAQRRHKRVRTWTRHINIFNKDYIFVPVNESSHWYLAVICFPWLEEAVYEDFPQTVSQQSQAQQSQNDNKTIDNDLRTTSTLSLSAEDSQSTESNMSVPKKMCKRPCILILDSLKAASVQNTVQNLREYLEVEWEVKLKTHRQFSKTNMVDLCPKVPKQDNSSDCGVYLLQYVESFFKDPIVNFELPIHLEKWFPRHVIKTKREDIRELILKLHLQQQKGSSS
SENP6 inh – SENP6 protease inhibition; Recombinant SENP6 catalytic domain, aminoluciferin luminescence; inhibition, % at 10 µM; actives 1.8% (n = 330,000);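 active means inhibition above about 50% at the single tested dose, limit read from the data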;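 further: plate controls were DMSO wells with enzyme for no effect and DMSO wells lacking enzyme for full effect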
SENP1 FRET inh – SENP1 (human) catalytic domain inhibition; AID 624204; recombinant SENP1 catalytic domain, CyPet-SUMO1-YPet FRET cleavage; inhibition, % at 10 µM; actives 0.21% (n = 360,000);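 active means inhibition at least 30% at 10 µM, raw YFP signal under a set limit, fluorescence ratio 0.5 to 1.5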;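 further: 0% = enzyme with DMSO and 100% = no enzyme wells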
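material = recombinant human SENP1 catalytic domain, His6-tagged | quantity = 20 pM enzyme | reagent = 25 nM SUMO1 FRET substrate | compound dosing = 10 µM single point, 0.5% DMSO | timing = 50 min enzyme reaction, room temperature, light-protected | detection = FRET, CFP and YFP emission | control set = no-enzyme low, enzyme-DMSO high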
SENP8 block-1 – blocks the human protease SENP8; purified SENP8, Z-RLRGG-aminoluciferin cleavage, luminescence; inhibition, % at 10 µM; AID 2540; actives 1.2% (n = 330,000); in the data active means inhibition above about 50%
SENP8 block-2 – inhibitors of human SENP8 protease. Q96LD8. inhibition, % at 20 µM. actives 0.64% (n = 360,000). recombinant SENP8, Nedd8 substrate fluorescence; in the data active means inhibition mostly above about 40%, no sharp cut-off; inactive means mostly below about 27%
SENP8 conf – human SENP8 inhibition, confirmed | shares compounds with SENP7 inh | Recombinant SENP8, Z-RLRGG-aminoluciferin luminescence, 60 min | inhibition, % at 12.5 µM | actives 40% (n = 6,200);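 active means mean inhibition across replicates above about 50%, limit read from the data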
SENP6 conf – human SENP6 inhibition, confirmed | shares compounds with SENP7 inh | recombinant SENP6, Z-RLRGG-aminoluciferin luminescence | inhibition, % at 12.5 µM | actives 58% (n = 6,200) | AID 488915
SENP7 confirm – human SENP7 inhibition, confirmed | shares compounds with SENP7 inh | recombinant SENP7, Z-RLRGG-aminoluciferin luminescence, 40 min | inhibition, % at 12.5 µM | actives 69% (n = 6,200) | AID 488917
Casp3 SENP sel – caspase-3 inhibition (SENP selectivity assay); actives 60% (n = 6,200); purified caspase-3, Z-DEVD-aminoluciferin luminescence, 60 min; inhibition, % at 12.5 µM; shares compounds with SENP7 inh;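 active means mean inhibition above about 50%, limit read from the data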;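 further: plate controls were enzyme with DMSO for no effect and wells without caspase-3 for full effect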
Target sequence (P42574 28-227 limits assumed): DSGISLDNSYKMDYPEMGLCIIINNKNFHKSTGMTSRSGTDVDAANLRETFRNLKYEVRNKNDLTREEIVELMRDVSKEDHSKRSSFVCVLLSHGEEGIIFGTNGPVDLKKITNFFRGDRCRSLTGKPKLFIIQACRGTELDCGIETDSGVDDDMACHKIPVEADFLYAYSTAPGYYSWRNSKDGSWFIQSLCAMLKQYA
Luc interf – interferes with luciferase luminescence in SENP counter-screen; actives 39% (n = 6,200); Pre-incubated SENP8/Z-RLRGG-aminoluciferin, luciferase luminescence interference; inhibition, % at 12.5 µM; shares compounds with SENP7 inh; AID 488919;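 active means mean inhibition above about 50% when retested at one dose, limit read from the data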;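 further: plate controls were DMSO wells with completed reaction for no effect and substrate without enzyme for full effect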
An asterisk follows results filed as active; i = inactive; . = no result shown.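 How the source made its calls, unless noted: active means mean inhibition above about 50% in the one-dose retest (limit read from the data); inactive means the rest.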

SMILES	SENP7 inh	SENP6 inh	SENP1 FRET inh	SENP8 block-1	SENP8 block-2	SENP8 conf	SENP6 conf	SENP7 confirm	Casp3 SENP sel	Luc interf
Nc1ccc(-c2nc3ccc(N)cc3[nH]2)cc1	13	18	-10	-3	-421	.	.	.	.	.
N#C/C(=N\Nc1ccccc1)C(N)=S	1	-7	3	-5	23	.	.	.	.	.
CN(C)c1nc(Cl)nc2c1nc(Cl)n2C1CCCCO1 (centres undefined)	.	.	-1	.	1	.	.	.	.	.
Cc1ccc(Nc2nnc(SCC(=O)NCCN3C(=O)CSC3=O)s2)cc1C	53*	25	1	46	8	51*	46	78*	64*	55*
CCOC(=O)c1cccc(NC(=O)CSc2nnc(-c3ccncc3)n2CCCOC)c1	99*	-20	0	-8	-1	-12	-5	-5	2	3
O=C(Nc1nc2cc3c(cc2s1)OCO3)c1ccco1	.	.	3	.	-352	.	.	.	.	.
COc1ccc(NC(=O)c2ccc(-c3ccccc3Cl)o2)cc1	52*	75*	0	69*	6	48	64*	86*	49	5
Cc1nc(Nc2nc3ccccc3o2)nc2c1CCC2	72*	77*	1	39	13	33	60*	86*	75*	8
Cc1ccc(S(=O)(=O)/N=C(/c2ccc(F)cc2)N2CCCCC2)cc1	5	0	0	0	8	.	.	.	.	.
O=[N+]([O-])c1nn(-c2ccc3c(c2)OCCO3)n(O)c1=NCCCO	4	4	-1	1	21	.	.	.	.	.
COC(=O)c1c(C(=O)OC)c(-c2ccc(OC)cc2)n2c1CS(=O)(=O)C2	2	-28	-1	-4	-5	.	.	.	.	.
CN(C)/C=C/C(=O)c1ccc([N+](=O)[O-])c(CS(=O)(=O)c2ccc(Cl)cc2)c1	2	-21	3	-3	24	.	.	.	.	.
Cc1occc1C(=O)Nc1ccc2c(c1)OCCO2	84*	89*	-2	73*	8	11	78*	95*	90*	76*
O=C(CC(Nc1ccc(F)cc1)C(=O)O)c1ccccc1 (centres undefined)	74*	96*	-14	83*	-30	69*	82*	91*	83*	31
Cc1c(C)c2ccc(OCC(=O)NCc3ccccn3)cc2oc1=O	-5	11	0	0	-305	.	.	.	.	.
CCCCN1CCCCC1(C)C(=O)NCc1ccc2c(c1)OCO2 (centres undefined)	.	.	-12	.	8	.	.	.	.	.
S=C(Nc1ccc(-c2nc3ccccc3[nH]2)cc1)Nc1cccnc1	41	65*	-4	23	-304	17	9	34	45	23
CC(=O)NC(CC(=O)N1CCN(C(C)=O)CC1)c1ccccc1 (centres undefined)	-11	-6	1	-9	1	.	.	.	.	.
c1csc(-c2nnc(N3CCCCCC3)c3ccccc23)c1	-4	-6	-2	-9	-22	.	.	.	.	.
CC(Nc1cccc2ccccc12)C(=O)N/N=C/c1ccccn1 (centres undefined)	45	81*	-13	85*	18	-9	5	-4	1	4
O=c1oc2ccccc2c(NC(c2ccccc2)c2ccccc2)c1[N+](=O)[O-]	-11	-20	0	-11	13	.	.	.	.	.
COc1ccc(Nc2ccc(Nc3ccc(OC)cc3)nn2)cc1	12	-9	0	-1	15	.	.	.	.	.
COc1ccc(-c2csc(Nc3cccc(C)n3)n2)cc1	81*	90*	1	88*	8	6	81*	96*	54*	8
O=C(O)c1ccc(-c2nc(-c3ccc(Cl)cc3)cs2)cc1	.	.	4	.	-135	.	.	.	.	.
O=C(/C=C/c1cccs1)Nc1sc2c(c1C(=O)O)CCCC2	8	74*	11	55*	20	27	66*	81*	58*	71*
SMILES	SENP7 inh	SENP6 inh	SENP1 FRET inh	SENP8 block-1	SENP8 block-2	SENP8 conf	SENP6 conf	SENP7 confirm	Casp3 SENP sel	Luc interf
c1ccc(-n2nnc(-c3nccs3)n2)cc1	77*	82*	-19	77*	-2	71*	82*	97*	92*	71*
Cc1ccc(-n2nc3c(c2NC(=O)c2ccc4c(c2)OCO4)CS(=O)C3)c(C)c1 (centres undefined)	-4	-8	2	-4	10	.	.	.	.	.
O=C(O)c1c2c(nc3ccccc13)/C(=C/c1ccc(O)cc1)CC2	71*	77*	-26	76*	-398	91*	88*	98*	93*	63*
O=C1c2ccccc2C(=O)N1CCSc1ccccc1	41	60*	4	8	20	26	25	72*	50	48
COc1ccc(CC(=O)NCC2CCCN(Cc3ccccc3OC)C2)cc1 (centres undefined)	-12	-5	-2	-9	11	.	.	.	.	.
O=C(c1ccc2c3n(nc2c1)-c1ccccc1CO3)N1CCOCC1	95*	93*	-1	87*	-107	93*	93*	101*	98*	92*
O=c1[nH]c(/C=C/c2cccc([N+](=O)[O-])c2)c([N+](=O)[O-])c(=O)[nH]1	4	-1	0	6	24	.	.	.	.	.
Cc1ccc(-c2nn(-c3ccccc3)cc2C(=O)NCC2CCCO2)cc1 (centres undefined)	-2	-1	-1	2	2	.	.	.	.	.
CCOc1cc2c(C#N)c(N(CC)CC)nc(N)c2c(N)n1	45	72*	-42	5	i	-2	1	3	10	6
Cc1ccc(C(=O)/C=C/Nc2ccccc2C(N)=O)cc1	90*	95*	-86	86*	i	22	90*	102*	94*	48
Cc1ccc(NC(=O)CN2C(=O)N/C(=C\c3ccco3)C2=O)cc1	2	2	-4	4	-52	.	.	.	.	.
Cc1ccc(-n2nc3c(n2)/C(=N/O)CC/C3=N\O)cc1	78*	26	3	66*	-38	8	2	5	2	4
NC(=O)COC(=O)c1ccccc1Nc1ccc(SC(F)F)cc1	30	64*	-3	1	-80	61*	60*	77*	27	69*
